Assay results reported in ChEMBL document CHEMBL1122270, “N-(4-substituted-thiazolyl)oxamic acid derivatives, a new series of potent, orally active antiallergy agents” (1983).

Columns and labels:
Assay type in all cases: functional
[1] = tested on: Rattus norvegicus; assay: Antiallergic activity by rat passive cutaneous anaphylaxis (PCA) assay when administered per orally.;value ranges between (1.0-4.1.); settings: po
Outline: (§1)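 Rats were passively sensitized intradermally with diluted reaginic anti-ovalbumin serum 24 h before challenge. Compound was suspended in 1% acacia and dosed by oral feeding needle at 1 mL/kg. After 20-30 min, rats were challenged with 0.02 mg ovalbumin in 0.5 mL 2% Evans Blue. Blued areas were measured 30 min after challenge. Six rats per dose; ED50 is 50% area reduction from control, with 95% confidence limits.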

[2] = tested on: Rattus norvegicus; assay: Antiallergic activity by rat passive cutaneous anaphylaxis (PCA) assay when administered iv.;value ranges between (0.06-0.4)
Outline: (§2)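 Male rats sensitized by id injection of diluted rat anti-ovalbumin reaginic serum (0.1 mL each side of shaved back). 24 h later, compound in saline was mixed with 5 mg ovalbumin in 0.5 mL 2% Evans Blue and given iv at 1 mL/kg. Blued-spot diameters were read 30 min later. Six rats per group; ED50 is 50% area reduction versus control, with 95% confidence limits.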

[3] = tested on: Rattus norvegicus; assay: Antiallergic activity by rat passive cutaneous anaphylaxis (PCA) assay when administered per orally;value ranges between (2.0-5.0.); settings: po; outline: as §1
[4] = tested on: Rattus norvegicus; assay: Antiallergic activity by rat passive cutaneous anaphylaxis (PCA) assay when administered perorally.; settings: po; outline: as §1
[5] = tested on: Rattus norvegicus; assay: antiallergic activity by rat passive cutaneous anaphylaxis (PCA) assay when administered iv; outline: as §2
[6] = tested on: Rattus norvegicus; assay: Antiallergic activity by rat passive cutaneous anaphylaxis (PCA) assay when administered perorally; value ranges between (2.9-15.4); settings: po; outline: as §1
[7] = tested on: Rattus norvegicus; assay: Antiallergic activity by rat passive cutaneous anaphylaxis (PCA) assay when administered iv.;value ranges between (0.2-1.8.); outline: as §2
[8] = tested on: Rattus norvegicus; assay: Antiallergic activity by rat passive cutaneous anaphylaxis (PCA) assay when administered per orally;value ranges between (1.5-9.0).; settings: po; outline: as §1
[9] = tested on: Rattus norvegicus; assay: Antiallergic activity by rat passive cutaneous anaphylaxis (PCA) assay when administered per orally;value ranges between (0.32-1.04); settings: po; outline: as §1
[10] = tested on: Rattus norvegicus; assay: Antiallergic activity by rat passive cutaneous anaphylaxis (PCA) assay when administered iv;value ranges between 0.02-0.07; outline: as §2

`COc1cccc(-c2csc(NC(=O)C(=O)O)n2)c1` was tested, and the ED50 [1] was 2.1 mg/kg and the ED50 [2] was 0.16 mg/kg.

For `CCOC(=O)C(=O)Nc1nc(-c2ccc(N3CCCCC3)cc2)cs1`, the ED50 [3] was 3.2 mg/kg.

`O=C(O)C(=O)Nc1nc(-c2ccccc2)cs1` was tested, and the ED50 [4] was about 1 mg/kg and the ED50 [5] was over 3 mg/kg.

Molecule `NCCO.O=C(O)C(=O)Nc1nc(-c2ccccc2O)cs1` has an ED50 [6] of 6.7 mg/kg and an ED50 [7] of 0.62 mg/kg.

`CCOC(=O)C(=O)Nc1nc(-c2ccc(O)cc2C)cs1` was tested, and the ED50 [8] was 3.7 mg/kg.

With `NCCO.O=C(O)C(=O)Nc1nc(-c2ccc3c(c2)OCCO3)cs1` the ED50 [9] was 0.6 mg/kg and the ED50 [10] was 0.039 mg/kg.
